In brackets after ≈: the same amount, converted by molar mass. Numbered stars: 1 amine (or outer) side, 2 acyl side, 3 side chain; on linkers, the order of the positions; unused ones are H or OH. Bridge positions count the residues as written; N and C are the ends. Square brackets hold non-standard residues; d marks the D form. Peptide text beside a SMILES is read from it. * marks the point of attachment. Phe(4-NH2) = Nc1ccc(C[C@H](N)C(=O)O)cc1; NH(2-ClPh) = Clc1ccccc1N*; dDab = NCC[C@@H](N)C(=O)O; Octanoyl = CCCCCCCC(=O)*; Dab = NCC[C@H](N)C(=O)O; CO = O=C([*:1])[*:2]
Experiments:
Acinetobacter baumannii [1] = test: Antibacterial activity against clinical isolate carbapenem and polymyxin resistant Acinetobacter baumannii Ptyela 100734512:2 after 18 hrs by 2 fold serial dilution method; type: functional; settings: Ptyela 100734512:2, 18 h
Outline: (§1)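 Polymyxin-resistant clinical isolates were grown overnight at 37 °C in NB or MHB with shaking, diluted 50-fold in MHB and grown 1.5–3 h to mid-log phase. The inoculum was 5×10^5 CFU/mL. Compounds were 2-fold broth serial dilutions, final 32 to 0.015 μg/mL; the polymyxin controls ran 128–0.06 μg/mL. The MIC was the lowest concentration with no visible growth after 18 h at 37 °C.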

Klebsiella pneumoniae [2] = test: Antibacterial activity against Klebsiella pneumoniae ATCC BAA-2146 expressing NDM-1 after 18 hrs by 2 fold serial dilution method; type: functional; settings: ATCC BAA-2146, 18 h
Outline: (§2)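 Overnight cultures at 37 °C in nutrient or Mueller Hinton broth with shaking were diluted 50-fold in MHB and grown 1.5–3 h to mid-log phase. The inoculum was 5×10^5 CFU/mL in MHB. Compounds were 2-fold serially diluted, final 32 to 0.015 μg/mL. After 18 h at 37 °C, the MIC was read visually as the lowest concentration with no visible growth.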

Pseudomonas aeruginosa [3] = test: Antibacterial activity against clinical isolate polymyxin resistant Pseudomonas aeruginosa PA9704 after 18 hrs by 2 fold serial dilution method; type: functional; settings: PA9704, 18 h; outline: as §1
[4] = Cytotoxicity against human HepG2 cells after 24 hrs by resazurin assay; type: cell-based; settings: HepG2 cells
Escherichia coli = test: Antibacterial activity against Escherichia coli ATCC 25922 after 18 hrs by 2 fold serial dilution method; type: functional; settings: ATCC 25922, 18 h
Outline: (§3)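 Overnight cultures in nutrient or Mueller Hinton broth at 37 °C with shaking, diluted 50-fold into fresh MHB and grown 1.5–3 h to mid-log. Inoculum 5×10^5 CFU/mL in 2-fold serial dilutions, final range 32 to 0.015 μg/mL. MIC read visually after 18 h at 37 °C as the lowest concentration with no visible growth.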

Klebsiella pneumoniae [5] = test: Antibacterial activity against clinical isolate carbapenem and polymyxin resistant Klebsiella pneumoniae 138-16357-20362 after 18 hrs by 2 fold serial dilution method; type: functional; settings: 138-16357-20362, 18 h; outline: as §1
Klebsiella pneumoniae [6] = test: Antibacterial activity against clinical isolate carbapenem and polymyxin resistant Klebsiella pneumoniae Koprana 100650661:1 after 18 hrs by 2 fold serial dilution method; type: functional; settings: Koprana 100650661:1, 18 h; outline: as §1
Pseudomonas aeruginosa [7] = test: Antibacterial activity against Pseudomonas aeruginosa ATCC 27853 after 18 hrs by 2 fold serial dilution method; type: functional; settings: ATCC 27853, 18 h; outline: as §3
Acinetobacter baumannii [8] = test: Antibacterial activity against Acinetobacter baumannii ATCC 19606 after 18 hrs by 2 fold serial dilution method; type: functional; settings: ATCC 19606, 18 h; outline: as §3
Klebsiella pneumoniae [9] = test: Antibacterial activity against multidrug resistant Klebsiella pneumoniae ATCC 700603 after 18 hrs by 2 fold serial dilution method; type: functional; settings: Klebsiella pneumoniae, 700603, 18 h; outline: as §2
Staphylococcus aureus = test: microbe, parasite or virus in culture; settings: ATCC 25923, 18 h
Klebsiella pneumoniae [10] = test: Antibacterial activity against Klebsiella pneumoniae ATCC 13883 after 18 hrs by 2 fold serial dilution method; type: functional; settings: ATCC 13883, 18 h; outline: as §3
Pseudomonas aeruginosa [11] = test: Antibacterial activity against clinical isolate polymyxin resistant Pseudomonas aeruginosa FADDI-PA070 after 18 hrs by 2 fold serial dilution method; type: functional; settings: FADDI-PA070, 18 h; outline: as §1

CC(C)C[C@@H]1NC(=O)[C@@H](Cc2ccccc2)NC(=O)[C@H](CCN)NC(=O)[C@@H](NC(=O)[C@@H](CCN)NC(=O)[C@@H](NC(=O)[C@H](CCN)NC(=O)Nc2ccccc2Cl)[C@@H](C)O)CCNC(=O)[C@H]([C@@H](C)O)NC(=O)[C@H](CCN)NC(=O)[C@H](CCN)NC1=O ({NH(2-ClPh)-CO}-[Dab]T[dDab][Dab][Dab][dF]L[Dab][Dab]T; lactam 4-C)
MIC (Acinetobacter baumannii [1]): > 32 µg/mL | MIC (Klebsiella pneumoniae [2]): 1 µg/mL (≈ 0.822 µM) | MIC (Pseudomonas aeruginosa [3]): > 32 µg/mL | CC50 at 24 h [4]: > 300 µM | MIC (Escherichia coli): 1 µg/mL (≈ 0.822 µM) | MIC (Klebsiella pneumoniae [5]): > 32 µg/mL | MIC (Klebsiella pneumoniae [6]): > 32 µg/mL | MIC (Pseudomonas aeruginosa [7]): 0.5 µg/mL (≈ 0.411 µM) | MIC (Acinetobacter baumannii [8]): 2 µg/mL (≈ 1.64 µM) | MIC (Klebsiella pneumoniae [9]): 0.5 µg/mL (≈ 0.411 µM) | MIC (Staphylococcus aureus): > 32 µg/mL | MIC (Klebsiella pneumoniae [10]): 0.5 µg/mL (≈ 0.411 µM) | MIC (Pseudomonas aeruginosa [11]): 16 µg/mL (≈ 13.1 µM)

CCCCCCCC(=O)N[C@@H](CCN)C(=O)N[C@H](C(=O)N[C@@H](CCN)C(=O)N[C@H]1CCNC(=O)[C@H]([C@@H](C)O)NC(=O)[C@H](CCN)NC(=O)[C@H](CCN)NC(=O)[C@H](CC(C)C)NC(=O)[C@@H](Cc2ccccc2)NC(=O)[C@H](Cc2ccc(N)cc2)NC1=O)[C@@H](C)O (Octanoyl-[Dab]T[Dab][Dab][Phe(4-NH2)][dF]L[Dab][Dab]T; lactam 4-C)
MIC (Acinetobacter baumannii [1]): > 32 µg/mL | MIC (Pseudomonas aeruginosa [3]): > 32 µg/mL | CC50 at 24 h [4]: > 300 µM | MIC (Escherichia coli): > 32 µg/mL | MIC (Klebsiella pneumoniae [5]): > 32 µg/mL | MIC (Klebsiella pneumoniae [6]): > 32 µg/mL | MIC (Pseudomonas aeruginosa [7]): > 32 µg/mL | MIC (Acinetobacter baumannii [8]): > 32 µg/mL | MIC (Klebsiella pneumoniae [9]): > 32 µg/mL | MIC (Staphylococcus aureus): > 32 µg/mL | MIC (Klebsiella pneumoniae [10]): > 32 µg/mL | MIC (Pseudomonas aeruginosa [11]): > 32 µg/mL

CCCCCCCC(=O)N[C@@H](CCN)C(=O)N[C@H](C(=O)N[C@@H](CCN)C(=O)N[C@H]1CCNC(=O)[C@H]([C@@H](C)O)NC(=O)[C@H](CCN)NC(=O)[C@H](CCCNC(=N)N)NC(=O)[C@H](CC(C)C)NC(=O)[C@@H](Cc2ccccc2)NC(=O)[C@H](CCN)NC1=O)[C@@H](C)O
MIC (Acinetobacter baumannii [1]): 32 µg/mL (≈ 25.7 µM) | MIC (Klebsiella pneumoniae [2]): 0.5 µg/mL (≈ 0.401 µM) | MIC (Pseudomonas aeruginosa [3]): > 32 µg/mL | MIC (Escherichia coli): 0.25 µg/mL (≈ 0.201 µM) | MIC (Klebsiella pneumoniae [5]): > 32 µg/mL | MIC (Klebsiella pneumoniae [6]): > 32 µg/mL | MIC (Pseudomonas aeruginosa [7]): 1 µg/mL (≈ 0.803 µM) | MIC (Acinetobacter baumannii [8]): 0.5 µg/mL (≈ 0.401 µM) | MIC (Klebsiella pneumoniae [9]): 0.5 µg/mL (≈ 0.401 µM) | MIC (Staphylococcus aureus): > 32 µg/mL | MIC (Klebsiella pneumoniae [10]): 4 µg/mL (≈ 3.21 µM) | MIC (Pseudomonas aeruginosa [11]): 32 µg/mL (≈ 25.7 µM)

CCCCCCCC(=O)N[C@@H](CCN)C(=O)N[C@H](C(=O)N[C@@H](CCN)C(=O)N[C@H]1CCNC(=O)[C@H]([C@@H](C)O)NC(=O)[C@H](CCN)NC(=O)[C@H](CCN)NC(=O)[C@H](CC(C)C)NC(=O)[C@@H](Cc2ccccc2)NC(=O)[C@H](CCCNC(=N)N)NC1=O)[C@@H](C)O (Octanoyl-[Dab]T[Dab][Dab]R[dF]L[Dab][Dab]T; lactam 4-C)
MIC (Acinetobacter baumannii [1]): > 32 µg/mL | MIC (Klebsiella pneumoniae [2]): 32 µg/mL (≈ 25.7 µM) | MIC (Pseudomonas aeruginosa [3]): > 32 µg/mL | CC50 at 24 h [4]: > 300 µM | MIC (Escherichia coli): 16 µg/mL (≈ 12.8 µM) | MIC (Klebsiella pneumoniae [5]): > 32 µg/mL | MIC (Klebsiella pneumoniae [6]): > 32 µg/mL | MIC (Pseudomonas aeruginosa [7]): 32 µg/mL (≈ 25.7 µM) | MIC (Acinetobacter baumannii [8]): > 32 µg/mL | MIC (Klebsiella pneumoniae [9]): 32 µg/mL (≈ 25.7 µM) | MIC (Staphylococcus aureus): > 32 µg/mL | MIC (Klebsiella pneumoniae [10]): > 32 µg/mL | MIC (Pseudomonas aeruginosa [11]): > 32 µg/mL

CCCCCCCC(=O)N[C@@H](CCN)C(=O)N[C@H](C(=O)N[C@H](CCN)C(=O)N[C@H]1CCNC(=O)[C@H]([C@@H](C)O)NC(=O)[C@H](CCN)NC(=O)[C@H](CCN)NC(=O)[C@H](CC(C)C)NC(=O)[C@@H](Cc2ccccc2)NC(=O)[C@H](CCN)NC1=O)[C@@H](C)O (Octanoyl-[Dab]T[dDab][Dab][Dab][dF]L[Dab][Dab]T; lactam 4-C)
MIC (Acinetobacter baumannii [1]): > 32 µg/mL | MIC (Klebsiella pneumoniae [2]): 4 µg/mL (≈ 3.36 µM) | MIC (Pseudomonas aeruginosa [3]): 32 µg/mL (≈ 26.9 µM) | CC50 at 24 h [4]: > 300 µM | MIC (Escherichia coli): 4 µg/mL (≈ 3.36 µM) | MIC (Klebsiella pneumoniae [5]): > 32 µg/mL | MIC (Klebsiella pneumoniae [6]): > 32 µg/mL | MIC (Pseudomonas aeruginosa [7]): 2 µg/mL (≈ 1.68 µM) | MIC (Acinetobacter baumannii [8]): 1 µg/mL (≈ 0.841 µM) | MIC (Klebsiella pneumoniae [9]): 1 µg/mL (≈ 0.841 µM) | MIC (Staphylococcus aureus): > 32 µg/mL | MIC (Klebsiella pneumoniae [10]): 0.5 µg/mL (≈ 0.42 µM) | MIC (Pseudomonas aeruginosa [11]): > 32 µg/mL

CCCCCCCC(=O)N[C@@H](CCN)C(=O)N[C@H](C(=O)N[C@@H](CCN)C(=O)N[C@H]1CCNC(=O)[C@H]([C@@H](C)O)NC(=O)[C@H](CCN)NC(=O)[C@H](CCNC(=O)[C@@H](N)CCCNC(=N)N)NC(=O)[C@H](CC(C)C)NC(=O)[C@@H](Cc2ccccc2)NC(=O)[C@H](CCN)NC1=O)[C@@H](C)O
MIC (Acinetobacter baumannii [1]): > 32 µg/mL | MIC (Klebsiella pneumoniae [2]): 1 µg/mL (≈ 0.743 µM) | MIC (Pseudomonas aeruginosa [3]): > 32 µg/mL | MIC (Escherichia coli): 0.5 µg/mL (≈ 0.372 µM) | MIC (Klebsiella pneumoniae [5]): > 32 µg/mL | MIC (Klebsiella pneumoniae [6]): > 32 µg/mL | MIC (Pseudomonas aeruginosa [7]): 2 µg/mL (≈ 1.49 µM) | MIC (Acinetobacter baumannii [8]): 4 µg/mL (≈ 2.97 µM) | MIC (Klebsiella pneumoniae [9]): 0.5 µg/mL (≈ 0.372 µM) | MIC (Staphylococcus aureus): > 32 µg/mL | MIC (Klebsiella pneumoniae [10]): 4 µg/mL (≈ 2.97 µM) | MIC (Pseudomonas aeruginosa [11]): > 32 µg/mL
